Test results from ChEMBL document CHEMBL4513216, “Probing the Open Global Health Chemical Diversity Library for Multistage-Active Starting Points for Next-Generation Antimalarials” (ACS Infect Dis, 2020).

Assay: Toxicity liver stage against HepG2, at 10uM
Type: cell-based
Set-up: test concentration 10 uM, cell line HepG2-A16-CD81EGFP
Conditions: human, HepG2-A16-CD81EGFP cells; read-out: INHIBITION
How it was run: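 Uninfected HepG2-A16-CD81EGFP cells, 3 × 10^3 per well, 1536-well, plated on prespotted compound at 10 μM final, parasite-free screening media added to match infected plates; puromycin 10 μM positive, DMSO 0.5% negative; run in parallel with 48 h PbLuc assay at 37 °C, 5% CO2; viability by CellTiter-Glo luminescence, normalized to controls.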

`O=C(c1ccc(N2CCCC2)nn1)N1CCc2ccccc21` gave a cytotoxicity at 10 µM of 2.6%.
`O=S(=O)(NCC1(c2cccs2)CCOCC1)c1cccnc1` gave a cytotoxicity at 10 µM of -3.51%.
With `Cc1cc(C(=O)NCC2Cn3nnc(C)c3CO2)no1` (stereo unspecified) the cytotoxicity at 10 µM was -4.07%.
For `Cc1ccc(CN2CCC3(CC(C(=O)NCC4CC4)=NO3)C2)s1` (stereo unspecified), the cytotoxicity at 10 µM was 5.92%.
With `COc1cccc(C(=O)NCC(O)c2cccs2)c1` (stereo unspecified) the cytotoxicity at 10 µM was -22.4%.
With `CC(=O)c1ccc(Nc2nc(N)nc3c2nc(C)n3C)cc1` the cytotoxicity at 10 µM was -8.23%.
Compound `O=C(c1cc(-c2cccs2)cs1)N1CCOCC1` has a cytotoxicity at 10 µM of 5.01%.
Work on `N#Cc1cnn(C(=O)COc2ccccc2F)c1N` yielded a cytotoxicity at 10 µM of 2.92%.
For `COc1ccc(-n2cc(CNC(=O)c3cc[nH]n3)nn2)cc1`, the cytotoxicity at 10 µM was -4.71%.
Compound `CC1CCN(C(=O)CCN2Cc3ccccc3C[C@H]2C(N)=O)C1` (stereo partly specified) has a cytotoxicity at 10 µM of -3.11%.
`COC(=O)C1CN(Cc2ccn(-c3ccc(F)cc3)n2)CCO1` (stereo unspecified) showed a cytotoxicity at 10 µM of -8.51%.
`CC(C)(C)c1noc(CCC(=O)N2CCNC(=O)C2)n1` gave a cytotoxicity at 10 µM of -4.96%.
`CCN(CC(=O)NC)C(=O)c1csc(Cc2ccccc2)n1` showed a cytotoxicity at 10 µM of -5.66%.
With `CC(C)(C)c1noc(CCCC(=O)N2CCNC(=O)CC2)n1` the cytotoxicity at 10 µM was -7.49%.
With `Cc1noc(CCCC(=O)N2CCNC(=O)C2)n1` the cytotoxicity at 10 µM was -4.62%.
Work on `CC(C)C1C(=O)NCCN1C(=O)CCCc1nc(C(C)(C)C)no1` (stereo unspecified) yielded a cytotoxicity at 10 µM of -3.53%.
`Cc1nc(C(NS(=O)(=O)N(C)C)c2ccccc2F)no1` (stereo unspecified) showed a cytotoxicity at 10 µM of -2.09%.
Compound `COc1cccc(-c2cc(NCc3nc(C)cs3)n(C)n2)c1` has a cytotoxicity at 10 µM of -0.717%.
`COC(=O)c1ccc(NC2CCN(CC(F)(F)F)C2=O)cc1C` (stereo unspecified) showed a cytotoxicity at 10 µM of 2.79%.
`CCc1nc(CN2CCCN(C(=O)c3ccccc3)CC2)cs1` gave a cytotoxicity at 10 µM of 7.41%.
With `Cc1nn(-c2ccccc2)c(C)c1CNC(=O)NC1CC1` the cytotoxicity at 10 µM was 7.59%.
Compound `Cc1nc2n(n1)CC(NCc1c(Cl)ccc3cccnc13)CC2` (stereo unspecified) has a cytotoxicity at 10 µM of 0.0383%.
Compound `Cc1noc(CCNC(=O)NCC(=O)NCc2ccccc2)n1` has a cytotoxicity at 10 µM of 5.24%.
`O=C(NCCN1CCOCC1)NCc1ccc(-n2cccn2)cc1` gave a cytotoxicity at 10 µM of -6.4%.
In the case of `CCc1ncncc1C(=O)NCCNS(=O)(=O)c1ccccc1`, the cytotoxicity at 10 µM is reported as -6.55%.
`Cc1nnc(NCC(c2ccco2)N(C)C)c(C#N)c1C` (stereo unspecified) gave a cytotoxicity at 10 µM of -3.01%.
Work on `Cc1noc(C)c1C(=O)NCCN1CCN(S(C)(=O)=O)CC1` yielded a cytotoxicity at 10 µM of -12.4%.
`Cc1nn(CN(CC(C)C)C2CC2)c(=O)c2noc(C)c12` showed a cytotoxicity at 10 µM of -3.39%.
For `O=C(NCC(O)COc1cccc(F)c1)c1ccoc1` (stereo unspecified), the cytotoxicity at 10 µM was -2.56%.
Work on `OCCOc1ccc(NCc2cc(F)cc3cccnc23)cn1` yielded a cytotoxicity at 10 µM of -4.46%.
For `CCn1c(C)nnc1CN(C)C1CCN(Cc2c(C)noc2C)C1` (stereo unspecified), the cytotoxicity at 10 µM was 0.317%.
For `CC(C)c1nnc2n1CCN(Cc1csc(-c3cnn(C)c3)n1)C2`, the cytotoxicity at 10 µM was -2.17%.
In the case of `CCN(C(=O)c1cnc(-c2ccc3c(c2)OCO3)s1)C1CC1`, the cytotoxicity at 10 µM is reported as -0.839%.
Work on `O=C(Nc1ccnc2ccnn12)c1ccc(NC2CC2)nc1` yielded a cytotoxicity at 10 µM of 5.14%.
Work on `Cc1cccc(C(=O)Nc2ccc(OC3CCOCC3)c(C)c2)n1` yielded a cytotoxicity at 10 µM of -8.99%.
For `Cc1nc(CNc2ncc(Br)cn2)n[nH]1`, the cytotoxicity at 10 µM was -3.47%.
Work on `O=C(Nc1ccc2c(c1)OC1(CCCC1)O2)c1ccc(=O)[nH]n1` yielded a cytotoxicity at 10 µM of 0.887%.
With `COCCc1noc(-c2cc(Cl)c3c(c2)OCCCO3)n1` the cytotoxicity at 10 µM was 3.61%.
With `CCN1CCN(CC(O)c2cc(Cl)ccc2Cl)CC1` (stereo unspecified) the cytotoxicity at 10 µM was 0.388%.
For `Cc1cc(CS(=O)(=O)NC2CCCc3ccccc32)on1` (stereo unspecified), the cytotoxicity at 10 µM was -1.57%.
Work on `CC(C)NC(=O)Nc1ccc(-c2nc(C(C)C)no2)cc1` yielded a cytotoxicity at 10 µM of -8.56%.
Compound `CC(C)c1noc(-c2ccc(NC(=O)NCC(O)C(C)C)cc2)n1` (stereo unspecified) has a cytotoxicity at 10 µM of -7.03%.
With `Cc1c(C(=O)NCCC(=O)N2CCCC2)oc2c(F)cccc12` the cytotoxicity at 10 µM was 5.87%.
Work on `CN(C(=O)Cc1ccc2c(c1)OCCO2)C1CCCC1` yielded a cytotoxicity at 10 µM of 9.66%.
`O=C1OC2(CCN(CC3CCCO3)CC2)CN1CCc1ccccc1` (stereo unspecified) gave a cytotoxicity at 10 µM of -6.21%.
Work on `O=C1CCC(c2ccccc2)(c2ccccc2)CN1CCO` yielded a cytotoxicity at 10 µM of 2.94%.
`Cc1cc(C(=O)N2CCCC(Cn3cc(C4CC4)nn3)C2)nc(C)n1` (stereo unspecified) gave a cytotoxicity at 10 µM of -0.916%.
Compound `Cc1ncsc1CN1CC2(CCCC2)CC1=O` has a cytotoxicity at 10 µM of -0.369%.
With `COc1ccc2c(C)c(C(=O)NC3CCN(S(C)(=O)=O)CC3)oc2c1` the cytotoxicity at 10 µM was 8.55%.
For `CN(CC1Cc2ccccc2CN1C)C(=O)Cc1cccs1` (stereo unspecified), the cytotoxicity at 10 µM was -0.661%.
`CC[C@@H](NC(C)=O)C(=O)NCc1cccnc1Oc1ccccc1OC` gave a cytotoxicity at 10 µM of -3.06%.
Work on `Cc1ccnc(NCc2cn3c(C)csc3n2)n1` yielded a cytotoxicity at 10 µM of -5.66%.
`COc1ccccc1OCc1cc(C(=O)N2CCOCC2CO)n[nH]1` (stereo unspecified) gave a cytotoxicity at 10 µM of -3.94%.
Work on `COC1CCCOC12CCN(C(=O)NCCc1cccs1)CC2` (stereo unspecified) yielded a cytotoxicity at 10 µM of 1.03%.
Work on `CC(=O)N[C@H]1CCN(C(=O)c2cc(Cn3cnc4ccccc43)[nH]n2)C1` yielded a cytotoxicity at 10 µM of -1.91%.
`CCc1ccc(-c2cn3c(C(=O)N[C@H](C(N)=O)[C@@H](C)O)csc3n2)cc1` gave a cytotoxicity at 10 µM of 7.69%.
`CCNc1ccnc(-c2ccnc3c2ccn3C)n1` gave a cytotoxicity at 10 µM of 11.2%.
With `CCn1c(N)nc2cc(C(=O)N3CC(c4ccccn4)C3)cnc21` the cytotoxicity at 10 µM was -14.8%.
For `FC(F)(F)CCc1ncnn1-c1ccc2c(c1)OCO2`, the cytotoxicity at 10 µM was -3.55%.
With `COc1cc2c(cc1C(=O)N1CC(c3ccncc3)C1)CCC2` the cytotoxicity at 10 µM was 0.545%.
In the case of `Fc1ccccc1CC1CCN(Cc2nccs2)CC1`, the cytotoxicity at 10 µM is reported as -6.92%.
Compound `CC(C)Cc1cc(C(=O)NC(C)(CO)CO)n(C)n1` has a cytotoxicity at 10 µM of 6.57%.
Work on `Cc1nnsc1CNC(=O)Nc1cccc(N2CCN(C)C2=O)c1` yielded a cytotoxicity at 10 µM of -3.97%.
With `O=C(NCc1ccc2nonc2c1)C1CCN(C(=O)C2CCC2)CC1` the cytotoxicity at 10 µM was -8.61%.
Compound `Cc1cc(C)nc(CNC(=O)C(c2cccnc2)N2CCOCC2)n1` (stereo unspecified) has a cytotoxicity at 10 µM of -1.43%.
With `Cc1c(C(=O)NC2CCCC2)nnn1-c1ccccc1` the cytotoxicity at 10 µM was 11.4%.
`Cc1ccc([C@@H]2CN(C(=O)c3cccnn3)C[C@H]2NC(=O)C2CC2)cc1` showed a cytotoxicity at 10 µM of -17.7%.
Work on `Cc1ccc(NC2CCN(C(=O)c3ccnc(N(C)C)c3)CC2)nn1` yielded a cytotoxicity at 10 µM of 3.97%.
Compound `CN(C)S(=O)(=O)N(C)C(c1cccc(F)c1)c1ccccn1` (stereo unspecified) has a cytotoxicity at 10 µM of 3.22%.
Compound `CCN(Cc1ccccc1)C(=O)CN1CCOC(Cn2cncn2)C1` (stereo unspecified) has a cytotoxicity at 10 µM of -6.31%.
For `NC(=O)CS(=O)(=O)Cc1cc(Cl)c2c(c1)OCCCO2`, the cytotoxicity at 10 µM was -0.463%.
`Cc1ccc2cc(C(=O)N3CCCC3Cn3cccn3)[nH]c2c1` (stereo unspecified) showed a cytotoxicity at 10 µM of -7.39%.
Work on `O=C(OCC1CCCN1)c1cccc(NC(=O)c2ccco2)c1` (stereo unspecified) yielded a cytotoxicity at 10 µM of -6.66%.
`CN1[C@@H]2CC[C@H]1CN(C(=O)c1nnc3n1CCCC3)CC2` showed a cytotoxicity at 10 µM of -10.6%.
Work on `CCCN1C[C@@H]2CC[C@H]1CN(C(=O)Cn1c(C)cc(C)nc1=O)C2` yielded a cytotoxicity at 10 µM of -4.57%.
Work on `Cc1c(C)c2c(c(C)c1O)CC[C@](C)(C(=O)O)O2` [(R)-TROLOX] yielded a cytotoxicity at 10 µM of -1.69%.
